Data as given in ChEMBL document CHEMBL4145441, “Discovery of N-(5-((5-chloro-4-((2-(isopropylsulfonyl)phenyl)amino)pyrimidin-2-yl)amino)-4-methoxy-2-(4-methyl-1,4-diazepan-1-yl)phenyl)acrylamide (CHMFL-ALK/EGFR-050) as a potent ALK/EGFR dual kinase inhibitor capable of overcoming a variety of ALK/EGFR associated drug resistant mutants in NSCLC” (Eur J Med Chem, 2017).
Activity calls are given as the source filed them. No cut-off for these calls is given here.

Tests used:
[1] = tested on: NCI-H3255; test: Antiproliferative activity against human H3255 cells harboring EGFR L858R mutant after 72 hrs by CellTiter-Glo assay; type: functional; settings: NCI-H3255, 72 h
[2] = Tmax in Sprague-Dawley rat at 1 mg/kg, iv; type: ADME, organism-based; settings: in vivo
Procedure, shortened: (§1)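 Pharmacokinetics in rats given a single dose either intravenously at 1 mg/kg or orally at 10 mg/kg. Plasma parameters derived include AUC0-t, AUC0-∞, MRT(0-t), Cmax, Tmax, T1/2 and oral F (%).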

[3] = Antiproliferative activity against CHL cells after 72 hrs by CellTiter-Glo assay; type: cell-based, Cricetulus griseus; settings: chinese hamster
[4] = tested on: HCC827; test: Antiproliferative activity against human HCC827 cells harboring EGFR del19 mutant after 72 hrs by CellTiter-Glo assay; type: functional; settings: HCC827, 72 h
[5] = tested on: PC-9; test: Induction of apoptosis in human PC9 cells assessed as increase in cleaved PARP expression level at 300 nM to 1 uM after 24 hrs by Western blot method; type: functional, cell-based
[6] = target: T1, Epidermal growth factor receptor (Homo sapiens, UniProt P00533); test: Inhibition of EGFR in human A549 cells assessed as reduction in EGF-induced ERK phosphorylation at Thr202/Tyr204 residues up to 3 uM after 4 hrs by immunoblotting method; type: cell-based
T1 sequence (P00533 whole entry): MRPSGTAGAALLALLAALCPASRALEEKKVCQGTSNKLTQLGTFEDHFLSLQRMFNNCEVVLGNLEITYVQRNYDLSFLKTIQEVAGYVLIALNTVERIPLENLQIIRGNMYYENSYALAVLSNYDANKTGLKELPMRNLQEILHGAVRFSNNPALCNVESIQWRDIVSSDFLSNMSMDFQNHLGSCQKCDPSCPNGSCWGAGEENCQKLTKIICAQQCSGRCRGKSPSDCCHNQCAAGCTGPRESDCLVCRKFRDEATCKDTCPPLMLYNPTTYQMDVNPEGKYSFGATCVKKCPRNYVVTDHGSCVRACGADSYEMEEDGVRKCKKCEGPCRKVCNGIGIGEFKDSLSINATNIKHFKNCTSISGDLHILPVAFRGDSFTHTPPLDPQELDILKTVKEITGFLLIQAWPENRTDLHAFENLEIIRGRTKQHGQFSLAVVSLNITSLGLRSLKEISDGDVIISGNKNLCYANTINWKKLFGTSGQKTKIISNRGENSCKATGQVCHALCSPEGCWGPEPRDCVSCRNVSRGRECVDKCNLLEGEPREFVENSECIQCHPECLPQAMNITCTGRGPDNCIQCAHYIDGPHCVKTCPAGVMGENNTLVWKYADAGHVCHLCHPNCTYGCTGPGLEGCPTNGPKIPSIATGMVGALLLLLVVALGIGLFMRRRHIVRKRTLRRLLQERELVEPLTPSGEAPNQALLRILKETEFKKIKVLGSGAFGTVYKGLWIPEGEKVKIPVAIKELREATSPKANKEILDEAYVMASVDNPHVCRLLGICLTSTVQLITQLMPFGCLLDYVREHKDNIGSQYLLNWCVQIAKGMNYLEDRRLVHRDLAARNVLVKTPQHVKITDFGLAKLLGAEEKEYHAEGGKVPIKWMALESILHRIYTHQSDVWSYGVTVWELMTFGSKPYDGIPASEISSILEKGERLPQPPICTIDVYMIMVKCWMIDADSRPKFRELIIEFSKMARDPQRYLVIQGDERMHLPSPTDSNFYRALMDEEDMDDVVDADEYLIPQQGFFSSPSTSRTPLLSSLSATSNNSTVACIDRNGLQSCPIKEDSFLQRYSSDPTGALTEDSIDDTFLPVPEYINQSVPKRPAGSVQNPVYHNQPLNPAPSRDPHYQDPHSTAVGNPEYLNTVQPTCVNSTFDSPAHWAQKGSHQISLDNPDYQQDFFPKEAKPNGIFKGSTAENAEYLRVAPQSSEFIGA

[7] = tested on: NCI-H1975; test: Antitumor activity against human NCI-H1975 cells xenografted in nu/nu mouse assessed as tumor growth inhibition at 20 mg/kg, po qd administered for 21 days; settings: 504 h, read-out: TGI
[8] = tested on: PC-9; test: Antiproliferative activity against human PC9 cells harboring EGFR del19 mutant after 72 hrs by CellTiter-Glo assay; type: functional; settings: PC-9, 72 h
[9] = tested on: Epidermal growth factor receptor (Homo sapiens), P00533 [L858R,T790M,C797S]; test: Inhibition of full length EGFR L858R/T790M/C797S mutant (unknown origin) expressed in mouse BAF3 cells assessed as decrease in cell proliferation after 72 hrs by CellTiter-Glo assay; type: cell-based
Epidermal growth factor receptor (Homo sapiens), P00533 [L858R,T790M,C797S], sequence (P00533 whole entry T790M/C797S/L858R): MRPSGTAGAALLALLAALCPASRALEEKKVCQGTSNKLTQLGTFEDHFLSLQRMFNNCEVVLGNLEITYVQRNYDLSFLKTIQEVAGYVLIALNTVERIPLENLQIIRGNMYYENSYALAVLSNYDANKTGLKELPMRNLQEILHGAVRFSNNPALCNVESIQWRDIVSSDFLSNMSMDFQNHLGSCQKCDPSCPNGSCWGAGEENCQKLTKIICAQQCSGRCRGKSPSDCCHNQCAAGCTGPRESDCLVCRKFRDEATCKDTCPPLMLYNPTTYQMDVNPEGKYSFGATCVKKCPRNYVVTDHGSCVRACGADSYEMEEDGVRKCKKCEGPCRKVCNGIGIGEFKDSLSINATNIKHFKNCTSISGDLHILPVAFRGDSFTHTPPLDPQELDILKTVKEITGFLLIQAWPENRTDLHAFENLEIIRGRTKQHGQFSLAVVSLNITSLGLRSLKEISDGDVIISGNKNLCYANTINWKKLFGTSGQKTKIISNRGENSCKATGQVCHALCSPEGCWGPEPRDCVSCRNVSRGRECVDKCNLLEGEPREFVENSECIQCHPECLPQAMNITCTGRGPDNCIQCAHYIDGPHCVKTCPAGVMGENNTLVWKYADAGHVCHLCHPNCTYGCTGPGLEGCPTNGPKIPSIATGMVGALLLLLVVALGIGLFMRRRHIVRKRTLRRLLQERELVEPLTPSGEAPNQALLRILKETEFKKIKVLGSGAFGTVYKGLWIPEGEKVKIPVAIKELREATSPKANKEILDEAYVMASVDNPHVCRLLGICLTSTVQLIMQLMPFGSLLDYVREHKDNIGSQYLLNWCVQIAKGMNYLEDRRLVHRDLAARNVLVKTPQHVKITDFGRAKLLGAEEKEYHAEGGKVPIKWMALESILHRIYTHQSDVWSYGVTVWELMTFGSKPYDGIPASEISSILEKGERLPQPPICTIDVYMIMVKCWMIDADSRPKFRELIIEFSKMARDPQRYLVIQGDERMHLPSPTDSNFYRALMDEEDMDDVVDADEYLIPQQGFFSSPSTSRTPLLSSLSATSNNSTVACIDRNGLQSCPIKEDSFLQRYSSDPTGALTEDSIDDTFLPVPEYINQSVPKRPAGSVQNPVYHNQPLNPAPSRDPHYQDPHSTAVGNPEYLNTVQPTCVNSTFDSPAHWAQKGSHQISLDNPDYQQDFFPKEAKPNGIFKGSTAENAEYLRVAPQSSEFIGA

[10] = target: ALK tyrosine kinase receptor (Homo sapiens, UniProt Q9UM73); test: Reversible inhibition of ALK phosphorylation at Tyr1604 residue in human NCI-H3122 cells at 30 to 300 nM measured 1 to 24 hrs post compound wash out by immunoblotting method; type: cell-based
[11] = Antiproliferative activity against CHO cells after 72 hrs by CellTiter-Glo assay; type: cell-based, Cricetulus griseus; settings: chinese hamster
[12] = Tmax in Sprague-Dawley rat at 10 mg/kg, po; type: ADME, organism-based; settings: in vivo; procedure, shortened: as §1
[13] = tested on: NCI-H1975; test: Antitumor activity against human NCI-H1975 cells xenografted in po dosed nu/nu mouse assessed as tumor growth inhibition administered for 21 days
[14] = species on record: Homo sapiens; test: Selectivity index, ratio of IC50 for recombinant human wild-type His-tagged EGFR to IC50 for recombinant human GST-tagged EGFR T790M mutant
[15] = target: T1, Epidermal growth factor receptor; test: Inhibition of EGFR phosphorylation at Y1068 in human A549 cells at 300 nM after 4 hrs by immunoblotting method; type: cell-based
[16] = tested on: NCI-H1975; test: Induction of apoptosis in human NCI-H1975 cells xenografted in po dosed nu/nu mouse administered for 21 days by DAB-chromogen-based TUNEL assay
[17] = Half life in Sprague-Dawley rat at 10 mg/kg, po; type: ADME, organism-based; settings: in vivo
Procedure, shortened: (§2)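 Rats dosed once intravenously at 1 mg/kg or orally at 10 mg/kg. Plasma exposure parameters derived: AUC0-t, AUC0-∞, MRT(0-t), Cmax, Tmax, T1/2 and oral bioavailability (F%). Values reported as mean ± spread.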

[18] = tested on: NCI-H1975; test: Antitumor activity against human NCI-H1975 cells xenografted in po dosed nu/nu mouse assessed as decrease in cell proliferation administered for 21 days by Ki67 staining-based immunohistochemical analysis
[19] = target: Epidermal growth factor receptor (Homo sapiens, UniProt P00533, L858R/T790M); test: Inhibition of recombinant human GST-tagged EGFR L858R/T790M mutant expressed in Baculovirus expression system using Tyr 4 peptide as substrate after 1 hr in presence of ATP by Z-LYTE assay
Epidermal growth factor receptor (Homo sapiens, UniProt P00533, L858R/T790M), sequence (P00533 25-1210 T790M/L858R limits assumed): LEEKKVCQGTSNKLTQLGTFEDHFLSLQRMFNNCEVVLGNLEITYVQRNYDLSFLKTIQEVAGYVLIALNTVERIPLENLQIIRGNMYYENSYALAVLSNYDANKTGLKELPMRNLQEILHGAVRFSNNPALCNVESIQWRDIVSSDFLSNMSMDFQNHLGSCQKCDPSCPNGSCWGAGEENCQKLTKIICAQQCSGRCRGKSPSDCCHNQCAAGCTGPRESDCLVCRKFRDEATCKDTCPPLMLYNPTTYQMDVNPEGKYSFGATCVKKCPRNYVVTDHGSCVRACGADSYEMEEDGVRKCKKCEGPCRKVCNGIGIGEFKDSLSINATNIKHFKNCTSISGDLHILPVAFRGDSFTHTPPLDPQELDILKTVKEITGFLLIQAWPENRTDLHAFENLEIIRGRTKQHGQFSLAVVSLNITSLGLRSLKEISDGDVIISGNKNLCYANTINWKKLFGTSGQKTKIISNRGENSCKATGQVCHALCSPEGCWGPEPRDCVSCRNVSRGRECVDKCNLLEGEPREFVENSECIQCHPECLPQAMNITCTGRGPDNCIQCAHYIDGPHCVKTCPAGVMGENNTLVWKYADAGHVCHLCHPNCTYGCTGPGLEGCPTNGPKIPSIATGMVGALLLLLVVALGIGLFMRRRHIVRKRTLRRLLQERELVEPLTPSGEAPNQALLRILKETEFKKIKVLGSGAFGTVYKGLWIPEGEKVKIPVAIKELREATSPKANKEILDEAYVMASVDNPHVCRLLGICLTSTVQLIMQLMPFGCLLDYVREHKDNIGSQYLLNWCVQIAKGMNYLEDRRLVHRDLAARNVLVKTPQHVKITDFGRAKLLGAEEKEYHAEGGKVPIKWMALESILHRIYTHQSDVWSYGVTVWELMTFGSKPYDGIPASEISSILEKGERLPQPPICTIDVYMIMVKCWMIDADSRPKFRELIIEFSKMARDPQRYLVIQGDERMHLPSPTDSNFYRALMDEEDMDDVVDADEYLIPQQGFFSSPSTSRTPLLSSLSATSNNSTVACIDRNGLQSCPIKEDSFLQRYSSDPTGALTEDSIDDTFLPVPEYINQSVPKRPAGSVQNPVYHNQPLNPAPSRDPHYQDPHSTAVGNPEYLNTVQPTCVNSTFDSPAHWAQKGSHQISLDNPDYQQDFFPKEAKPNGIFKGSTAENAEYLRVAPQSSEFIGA

[20] = tested on: Mus musculus; test: Toxicity in nu/nu mouse xenografted with human NCI-H3122 cells assessed as change in body weight at 10 to 40 mg/kg, po qd administered for 28 days; type: organism-based; settings: in vivo, 672 h
[21] = target: T1, Epidermal growth factor receptor; test: Inhibition of EGFR in human NCI-H1975 cells assessed as inhibition of ERK-1/2 phosphorylation at Thr202/Tyr204 residues at 30 nM after 4 hrs by immunoblotting method; type: cell-based
[22] = target: Epidermal growth factor receptor (Homo sapiens, UniProt P00533, T790M); test: Inhibition of recombinant human GST-tagged EGFR T790M mutant expressed in Baculovirus expression system using Tyr 4 peptide as substrate after 1 hr in presence of ATP by Z-LYTE assay
Epidermal growth factor receptor (Homo sapiens, UniProt P00533, T790M), sequence (P00533 25-1210 T790M limits assumed): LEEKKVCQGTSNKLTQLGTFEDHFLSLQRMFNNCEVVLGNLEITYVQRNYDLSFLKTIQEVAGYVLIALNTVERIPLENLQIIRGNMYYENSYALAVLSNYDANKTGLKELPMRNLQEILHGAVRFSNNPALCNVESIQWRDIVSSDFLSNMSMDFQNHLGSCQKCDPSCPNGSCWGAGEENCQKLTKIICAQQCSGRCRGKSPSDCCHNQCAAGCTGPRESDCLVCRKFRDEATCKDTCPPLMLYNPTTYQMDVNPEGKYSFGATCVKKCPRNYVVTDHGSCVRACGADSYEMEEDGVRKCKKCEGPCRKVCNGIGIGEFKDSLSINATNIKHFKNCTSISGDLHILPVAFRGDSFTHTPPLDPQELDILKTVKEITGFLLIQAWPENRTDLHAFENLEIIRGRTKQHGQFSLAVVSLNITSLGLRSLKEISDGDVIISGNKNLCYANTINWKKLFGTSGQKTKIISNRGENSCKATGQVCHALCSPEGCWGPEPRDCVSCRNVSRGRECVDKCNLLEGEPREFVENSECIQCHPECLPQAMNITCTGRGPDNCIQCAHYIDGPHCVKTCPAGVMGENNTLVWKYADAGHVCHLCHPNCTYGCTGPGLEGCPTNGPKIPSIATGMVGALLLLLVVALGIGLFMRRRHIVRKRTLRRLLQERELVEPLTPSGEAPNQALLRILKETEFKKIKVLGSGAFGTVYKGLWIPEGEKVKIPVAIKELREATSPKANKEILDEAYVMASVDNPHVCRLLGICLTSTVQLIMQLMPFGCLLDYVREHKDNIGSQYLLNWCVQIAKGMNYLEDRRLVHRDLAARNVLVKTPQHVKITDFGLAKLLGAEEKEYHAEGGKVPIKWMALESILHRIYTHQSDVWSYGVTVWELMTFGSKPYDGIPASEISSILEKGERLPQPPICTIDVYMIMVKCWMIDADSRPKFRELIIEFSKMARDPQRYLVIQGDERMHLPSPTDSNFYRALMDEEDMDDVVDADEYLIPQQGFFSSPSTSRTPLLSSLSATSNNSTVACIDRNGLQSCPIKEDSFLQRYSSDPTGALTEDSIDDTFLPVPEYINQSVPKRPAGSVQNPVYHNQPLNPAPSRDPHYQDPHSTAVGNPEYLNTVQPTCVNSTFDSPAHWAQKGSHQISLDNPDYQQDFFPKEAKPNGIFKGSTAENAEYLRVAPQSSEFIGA

[23] = tested on: NCI-H3122; test: Antitumor activity against human NCI-H3122 cells xenografted in nu/nu mouse assessed as tumor growth inhibition at 20 mg/kg, po qd administered for 28 days; type: functional; settings: 672 h, read-out: TGI
[24] = tested on: ALK tyrosine kinase receptor (Homo sapiens), Q9UM73 [F1174L]
[25] = tested on: NCI-H2122; test: Antiproliferative activity against human NCI-H2122 cells harboring wild-type EGFR after 72 hrs by CellTiter-Glo assay; type: functional; settings: NCI-H2122, 72 h
[26] = AUC (0 to t) in Sprague-Dawley rat at 10 mg/kg, po; type: ADME, organism-based; settings: in vivo; procedure, shortened: as §2
[27] = tested on: A549; test: Cell cycle arrest in human A549 cells assessed as accumulation at G0/G1 phase at 0.03 to 1 uM after 24 hrs by propidium iodide/RNase staining-based flow cytometry; type: functional
[28] = target: T1, Epidermal growth factor receptor; test: Inhibition of TEL-fused EGFR (unknown origin) expressed in mouse BAF3 cells assessed as decrease in cell proliferation after 72 hrs by CellTiter-Glo assay; type: cell-based
[29] = tested on: NCI-H3122; test: Antitumor activity against human NCI-H3122 cells xenografted in nu/nu mouse assessed as tumor growth inhibition at 10 mg/kg, po qd administered for 28 days; type: functional; settings: 672 h, read-out: TGI
[30] = tested on: A549; test: Induction of apoptosis in human A549 cells assessed as increase in cleaved PARP expression level up to 1 uM after 24 hrs by Western blot method; type: functional, cell-based
[31] = Half life in Sprague-Dawley rat at 1 mg/kg, iv; type: ADME, organism-based; settings: in vivo; procedure, shortened: as §2
[32] = tested on: NCI-H3122; test: Induction of apoptosis in human NCI-H3122 cells xenografted in po dosed nu/nu mouse administered for 28 days by DAB-chromogen-based TUNEL assay; type: functional, organism-based
[33] = tested on: NCI-H3122; test: Antiproliferative activity against human NCI-H3122 cells harboring EML4-fused ALK varian1 after 72 hrs by CellTiter-Glo assay; type: functional; settings: NCI-H3122, 72 h
Procedure, shortened: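 Antiproliferative GI50 against H1975 and H3122 cells; each GI50 value obtained from triplicate testing.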

## C=CC(=O)Nc1cc(Nc2ncc(Cl)c(Nc3ccccc3S(=O)(=O)C(C)C)n2)c(OC)cc1N1CCCN(C)CC1
[1]
  GI50: 0.031 µM
[2]
  Tmax: 1.02 min
[3]
  GI50 at 72 h: 3.5 µM
[4]
  GI50: 0.0062 µM
[5]
  Activity: Active
[6]
  inhibition: inactive
[7]
  inhibition in vivo at 20 mg/kg: 96%
[8]
  GI50: 0.015 µM
[9]
  GI50: 1.1 µM
[10]
  inhibition: Active
[11]
  GI50 at 72 h: 1.8 µM
[12]
  Tmax: 4 h
[13]
  TGI: Dose-dependent effect
[14]
  Ratio IC50: 20 to 30
[15]
  inhibition: Active
[16]
  Activity: Dose-dependent effect
[17]
  half-life: 1.75 h
[18]
  Activity: Dose-dependent effect
[19]
  IC50: 0.0036 µM
[20]
  Activity: Non-Toxic
[21]
  inhibition: Active
[22]
  IC50: 0.0039 µM
[23]
  inhibition in vivo at 20 mg/kg: 68.3%
[24]
  GI50: 0.029 µM
[25]
  GI50: 1.8 µM
[26]
  AUC(0-t): 1.14 µg·h/mL
[27]
  Activity: inactive
[28]
  GI50: 0.016 µM
[29]
  inhibition in vivo at 10 mg/kg: 10.8%
[30]
  Activity: inactive
[31]
  half-life: 0.991 h
[32]
  Activity: Dose-dependent effect
[33]
  GI50: < 0.0003 µM
